# Measured values: ChEMBL document CHEMBL5674883, “The Heterochromatin Landscape in Migrating Cells and the Importance of H3K27me3 for Associated Transcriptome Alterations” (Cells, 2018)
# Tests used:
# Assay type in all cases: cell-based
# [1] = target: Histone-lysine N-methyltransferase EZH2 (Mus musculus) (UniProt Q61188); assay: Inhibition of EZH2 in mouse B16-F1 migrating cells assessed as fold change in H3K27me3-independent regulated Coq10b-mRNA expression at 3 uM measured by […] analysis relative to control cells
# Method in brief: (§1)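 Confluent B16-F1 cells on fibronectin-coated plates were scratched at multiple sites, washed once with DMEM and left to migrate 3 h in growth medium (37 °C, 7% CO2); unscratched cells served as control. GSK343 (3 µM) was added 3 h before lysis. Poly A mRNA was sequenced (RNA-seq), with 5 replicates for untreated and 3 for treated cells. Differential expression was called by linear model with batch correction, at FDR <0.05 and fold change ≥1.3.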
# [2] = target: Histone-lysine N-methyltransferase EZH2 (Mus musculus) (UniProt Q61188); assay: Inhibition of EZH2 in mouse B16-F1 migrating cells assessed as fold change in H3K27me3-buffered regulated 1810032O08Rik-mRNA expression at 3 uM measured by […] analysis relative to control cells
# Method in brief: (§2)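 Confluent B16-F1 cells on fibronectin-coated plates, cultured at 37 °C and 7% CO2, were scratched at multiple sites to induce migration. They were then held 3 h in growth medium containing 3 µM GSK343, with the inhibitor added 3 h before lysis. Unscratched cells served as controls. Poly A mRNA was analysed by RNA-seq (n=3 GSK343, n=5 controls). Linear models removed batch effects, and buffered genes were those altered only under GSK343 (FDR <0.05, fold change >1.3).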
# [3] = target: Histone-lysine N-methyltransferase EZH2 (Mus musculus) (UniProt Q61188); assay: Inhibition of EZH2 in mouse B16-F1 migrating cells assessed as fold change in H3K27me3-dependent regulated Id1-mRNA expression at 3 uM measured by […] analysis relative to control cells; method in brief: as §1
# [4] = target: Histone-lysine N-methyltransferase EZH2 (Mus musculus) (UniProt Q61188); assay: Inhibition of EZH2 in mouse B16-F1 migrating cells assessed as fold change in H3K27me3-buffered regulated Pltp-mRNA expression at 3 uM measured by […] analysis relative to control cells; method in brief: as §2
# [5] = target: Histone-lysine N-methyltransferase EZH2 (Mus musculus) (UniProt Q61188); assay: Inhibition of EZH2 in mouse B16-F1 migrating cells assessed as fold change in H3K27me3-buffered regulated Zc3h7a-mRNA expression at 3 uM measured by […] analysis relative to control cells; method in brief: as §1
# [6] = target: Histone-lysine N-methyltransferase EZH2 (Mus musculus) (UniProt Q61188); assay: Inhibition of EZH2 in mouse B16-F1 migrating cells assessed as fold change in H3K27me3-buffered regulated Foxa1-mRNA expression at 3 uM measured by […] analysis relative to control cells; method in brief: as §2
# [7] = target: Histone-lysine N-methyltransferase EZH2 (Mus musculus) (UniProt Q61188); assay: Inhibition of EZH2 in mouse B16-F1 migrating cells assessed as fold change in H3K27me3-buffered regulated Fam60a-mRNA expression at 3 uM measured by […] analysis relative to control cells; method in brief: as §2
# [8] = target: Histone-lysine N-methyltransferase EZH2 (Mus musculus) (UniProt Q61188); assay: Inhibition of EZH2 in mouse B16-F1 migrating cells assessed as fold change in H3K27me3-independent regulated Ahnak-mRNA expression at 3 uM measured by […] analysis relative to control cells; method in brief: as §1
# [9] = target: Histone-lysine N-methyltransferase EZH2 (Mus musculus) (UniProt Q61188); assay: Inhibition of EZH2 in mouse B16-F1 migrating cells assessed as fold change in H3K27me3-dependent regulated Pxdc1-mRNA expression at 3 uM measured by […] analysis relative to control cells; method in brief: as §1
# [10] = target: Histone-lysine N-methyltransferase EZH2 (Mus musculus) (UniProt Q61188); assay: Inhibition of EZH2 in mouse B16-F1 migrating cells assessed as fold change in H3K27me3-buffered regulated 5031439G07Rik-mRNA expression at 3 uM measured by […] analysis relative to control cells; method in brief: as §2
# [11] = target: Histone-lysine N-methyltransferase EZH2 (Mus musculus) (UniProt Q61188); assay: Inhibition of EZH2 in mouse B16-F1 migrating cells assessed as fold change in H3K27me3-buffered regulated Synm-mRNA expression at 3 uM measured by […] analysis relative to control cells; method in brief: as §1
# [12] = target: Histone-lysine N-methyltransferase EZH2 (Mus musculus) (UniProt Q61188); assay: Inhibition of EZH2 in mouse B16-F1 migrating cells assessed as fold change in H3K27me3-independent regulated Selenbp1-mRNA expression at 3 uM measured by […] analysis relative to control cells; method in brief: as §1
# [13] = target: Histone-lysine N-methyltransferase EZH2 (Mus musculus) (UniProt Q61188); assay: Inhibition of EZH2 in mouse B16-F1 migrating cells assessed as fold change in H3K27me3-independent regulated Serpinb8-mRNA expression at 3 uM measured by […] analysis relative to control cells; method in brief: as §1
# [14] = target: T1, RNA polymerase II (Mus musculus) (UniProt P08775+Q8CFI7+P97760+A0A3Q4L2S8+Q80UW8+P61219+P62488+Q923G2+P60898+O08740+Q63871+P62876); assay: Inhibition of RNA polymerase II in mouse B16-F1 migrating cells assessed as fold change in BC004004-RNA stability at 0.1 mM measured by […] analysis relative to control cells
# [15] = target: T1, RNA polymerase II (Mus musculus); assay: Inhibition of RNA polymerase II in mouse B16-F1 migrating cells assessed as fold change in Ifit2-RNA stability at 0.1 mM measured by […] analysis relative to control cells
# Method in brief: (§3)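 Mouse B16-F1 melanoma cells grown to confluence on fibronectin in DMEM/10% FCS at 37 °C, 7% CO2. Migration induced by multiple scratches and 3 h incubation; unscratched controls. DRB 0.1 mM added 3 h before lysis. RNA from poly A-selected mRNA was sequenced (RNA-seq, three replicates per DRB group). Fold change computed for DRB-treated migrating vs DRB-treated control cells; cutoffs fold change >1.3, FDR <0.05.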
# [16] = target: T1, RNA polymerase II (Mus musculus); assay: Inhibition of RNA polymerase II in mouse B16-F1 migrating cells assessed as fold change in Cd2ap-RNA stability at 0.1 mM measured by […] analysis relative to control cells; method in brief: as §3
# [17] = target: T1, RNA polymerase II (Mus musculus); assay: Inhibition of RNA polymerase II in mouse B16-F1 migrating cells assessed as fold change in Slc27a3-RNA stability at 0.1 mM measured by […] analysis relative to control cells
# [18] = target: T1, RNA polymerase II (Mus musculus); assay: Inhibition of RNA polymerase II in mouse B16-F1 migrating cells assessed as fold change in Fth1-RNA stability at 0.1 mM measured by ChIP-seq analysis relative to control cells
# [19] = target: T1, RNA polymerase II (Mus musculus); assay: Inhibition of RNA polymerase II in mouse B16-F1 migrating cells assessed as fold change in Acbd6-RNA stability at 0.1 mM measured by […] analysis relative to control cells
# [20] = target: T1, RNA polymerase II (Mus musculus); assay: Inhibition of RNA polymerase II in mouse B16-F1 migrating cells assessed as fold change in Crbn-RNA stability at 0.1 mM measured by ChIP-seq analysis relative to control cells
# [21] = target: T1, RNA polymerase II (Mus musculus); assay: Inhibition of RNA polymerase II in mouse B16-F1 migrating cells assessed as fold change in Larp4-RNA stability at 0.1 mM measured by ChIP-seq analysis relative to control cells
# [22] = target: T1, RNA polymerase II (Mus musculus); assay: Inhibition of RNA polymerase II in mouse B16-F1 migrating cells assessed as fold change in Psip1-RNA stability at 0.1 mM measured by […] analysis relative to control cells
# [23] = target: T1, RNA polymerase II (Mus musculus); assay: Inhibition of RNA polymerase II in mouse B16-F1 migrating cells assessed as fold change in Mex3c-RNA stability at 0.1 mM measured by ChIP-seq analysis relative to control cells
# [24] = target: T1, RNA polymerase II (Mus musculus); assay: Inhibition of RNA polymerase II in mouse B16-F1 migrating cells assessed as fold change in Plekha2-RNA stability at 0.1 mM measured by […] analysis relative to control cells
# Chain of Histone-lysine N-methyltransferase EZH2 (Mus musculus) (Q61188 whole entry): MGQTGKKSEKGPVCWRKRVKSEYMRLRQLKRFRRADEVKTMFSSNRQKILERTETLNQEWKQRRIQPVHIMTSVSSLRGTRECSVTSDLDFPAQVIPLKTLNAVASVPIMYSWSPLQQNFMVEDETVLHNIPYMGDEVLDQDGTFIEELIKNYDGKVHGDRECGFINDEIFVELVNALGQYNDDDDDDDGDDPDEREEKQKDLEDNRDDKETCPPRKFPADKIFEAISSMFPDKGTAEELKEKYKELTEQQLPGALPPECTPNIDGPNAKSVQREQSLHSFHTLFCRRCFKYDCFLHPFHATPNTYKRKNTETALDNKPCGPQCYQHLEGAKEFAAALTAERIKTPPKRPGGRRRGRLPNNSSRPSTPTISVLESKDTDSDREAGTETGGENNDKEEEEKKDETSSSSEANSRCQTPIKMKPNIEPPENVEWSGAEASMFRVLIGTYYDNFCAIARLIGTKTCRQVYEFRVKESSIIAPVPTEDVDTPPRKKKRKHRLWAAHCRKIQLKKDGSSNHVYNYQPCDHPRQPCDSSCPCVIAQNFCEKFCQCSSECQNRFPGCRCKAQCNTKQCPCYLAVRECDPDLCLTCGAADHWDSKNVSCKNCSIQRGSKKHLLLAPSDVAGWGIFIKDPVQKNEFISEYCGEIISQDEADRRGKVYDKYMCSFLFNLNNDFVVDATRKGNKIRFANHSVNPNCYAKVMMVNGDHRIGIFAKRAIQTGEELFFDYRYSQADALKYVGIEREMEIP
compound,measurement,setting,value
CCCc1cc(C)[nH]c(=O)c1CNC(=O)c1cc(-c2ccnc(N3CCN(C)CC3)c2)cc2c1cnn2C(C)C,log2FC,[1],0.56
same,log2FC,[2],-1.08
same,log2FC,[3],0.16
same,log2FC,[4],0.39
same,log2FC,[5],-0.42
same,log2FC,[6],-0.77
same,log2FC,[7],-0.61
same,log2FC,[8],0.4
same,log2FC,[9],-0.09
same,log2FC,[10],0.45
same,log2FC,[11],1.06
same,log2FC,[12],1.01
same,log2FC,[13],0.81
OC[C@H]1O[C@@H](n2cnc3cc(Cl)c(Cl)cc32)[C@H](O)[C@@H]1O,log2FC,[14],0.39
same,log2FC,[15],-0.69
same,log2FC,[16],-0.57
same,log2FC,[17],0.65
same,log2FC,[18],0.6
same,log2FC,[19],0.43
same,log2FC,[20],-0.45
same,log2FC,[21],-0.9
same,log2FC,[22],-0.83
same,log2FC,[23],-0.71
same,log2FC,[24],0.71
